KCNK3 block – human KCNK3 channel inhibition, primary screen | O14649 | CHO-KCNK3 thallium flux, FluxOR fluorescence; active compounds read low | B-score at 10 µM | 0.84% of 340,000 active;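 active means B-score under library mean minus 4 SD, starting fluorescence ratio at most library mean plus 5 SD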;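 further: more negative B-score means stronger inhibition of thallium flux through KCNK3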
KCNK9 inh – human KCNK9 channel inhibition. 1.2% of 310,000 active. Q9NPC2. HEK293 KCNK9, FluxOR thallium flux fluorescence; active compounds read low. AID 488922. B-score at 10 µM;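 active means ratio B-score over 3 SD below the library mean, with starting fluorescence within 5 SD of its mean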;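 further: negative B-score means less thallium flux so channel inhibition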
KCNQ1 inh – human KCNQ1 channel inhibition | AID 2642 | CHO-K1 KCNQ1, FluxOR thallium flux fluorescence; active compounds read high | B-score at 10 µM | P51787 | 1.3% of 310,000 active;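 active means compounds whose thallium flux B-score, printed positive for inhibition, exceeds three library SD while starting fluorescence stays within three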;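 further: channel opened by potassium depolarization with thallium stimulus after 20 min compound exposure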
hERG rescue – shields human hERG channel from block by proarrhythmic agents | CHO-hERG, FluxOR thallium flux, dofetilide IC70 present | activation (rescue from dofetilide block), less the hit threshold, % at 10 µM | 0.51% of 310,000 active | Q12809;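 active means activation above the mean of controls blocked by dofetilide plus 5 SD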;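 further: thallium influx through hERG after potassium depolarization seen as dye fluorescence rise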
Kir21 inh – Kir2.1 (mouse) channel inhibition | B-score at 10 µM | HEK293-Kir2.1, FluxOR thallium flux fluorescence; active compounds read low | P35561 | 0.85% of 310,000 active;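 active means fluorescence ratio B-score at or below minus 3 SD of library scores, with starting-brightness B-score within 2 SD, cut at about -4.2 in these data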;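 further: channel flux triggered by added potassium and thallium sulfate stimulus; B-score of peak minus minimum fluorescence over baseline after thallium stimulus; more negative B-score means stronger Kir2.1 block with less thallium influx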
KCNQ1 act – human KCNQ1 channel potentiation or activation. 0.35% of 310,000 active. B-score at 10 µM. AID 2648. CHO-K1 KCNQ1, thallium flux FluxOR fluorescence; active compounds read high;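 active means fluorescence ratio B-score, a plate-corrected score, at least three library SD, with initial intensity B-score within 5 SD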
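assay system = CHO-K1 cells stably expressing KCNQ1 | medium = assay buffer, equal DMSO in all wells | timing = 37 °C overnight plating, 90-min dark dye load, 20-min compound pretreatment | measured by = kinetic FluxOR thallium fluorescence, 10-s 1-Hz baseline, 110-s post-stimulus read | measure = fluorescence change relative to baseline, converted to B score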
KCNQ1 block val – human KCNQ1 channel inhibition, validation assay; shares compounds with KCNQ1 inh; KCNQ1 cell line, FluxOR thallium flux fluorescence; inhibition, % at 10 µM; 93% of 1,600 active; AID 588353;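 active means primary screen active, with duplicate mean exceeding buffer control mean plus 3 SD of buffer wells, cut at about 28% in these data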
CHO KCNQ1 ctr – activity in parental CHO cells lacking KCNQ1. shares compounds with KCNQ1 inh. 21% of 1,600 active. AID 588366. fluorescence ratio (Tl flux) at 10 µM. parental CHO-K1, FluxOR thallium flux fluorescence ratio; active compounds read low; zero means no signal rise above baseline;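 active means mean of duplicate thallium-flux fluorescence ratios in parental host cells more than 5 SD below the buffer control mean, cut at about 0.38 in these data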;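 further: ratio is peak minus minimum fluorescence divided by baseline fluorescence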
KCNQ1 ephys val – human KCNQ1 inhibition validated by electrophysiology; shares compounds with KCNQ1 inh; KCNQ1-CHO cells, automated patch clamp current; calls only at 10 µM; 20% of 490 active; AID 624120;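 active means KCNQ1 current drop exceeding 3 SD of negative control wells, seen in both duplicate runs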;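 further: steady state current during a 2 s step from -80 to +40 mV; negative values mean current inhibition and positive values mean potentiation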
KCNQ2 spec – selectivity of KCNQ1 inhibitors: inhibition of rat KCNQ2 channel; inhibition, % at 10 µM; 71% of 1,600 active; shares compounds with KCNQ1 inh; AID 651746; KCNQ2 cells, FluxOR thallium flux fluorescence;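 active means mean percent inhibition of the KCNQ2 thallium signal more than 5 SD above the buffer-only control wells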;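 further: KCNQ2 expressed in CHO cells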
KCNQ1 KCNE1 spec – selectivity of KCNQ1 inhibitors: inhibition of human KCNQ1/KCNE1 channel; 77% of 1,600 active; inhibition, % at 10 µM; KCNQ1/KCNE1 cells, FluxOR thallium flux fluorescence; shares compounds with KCNQ1 inh; AID 652147;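 active means mean percent inhibition of duplicate wells above the buffer-only control mean plus 3 SD of those controls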
Target sequence (P51787 whole entry, looked up): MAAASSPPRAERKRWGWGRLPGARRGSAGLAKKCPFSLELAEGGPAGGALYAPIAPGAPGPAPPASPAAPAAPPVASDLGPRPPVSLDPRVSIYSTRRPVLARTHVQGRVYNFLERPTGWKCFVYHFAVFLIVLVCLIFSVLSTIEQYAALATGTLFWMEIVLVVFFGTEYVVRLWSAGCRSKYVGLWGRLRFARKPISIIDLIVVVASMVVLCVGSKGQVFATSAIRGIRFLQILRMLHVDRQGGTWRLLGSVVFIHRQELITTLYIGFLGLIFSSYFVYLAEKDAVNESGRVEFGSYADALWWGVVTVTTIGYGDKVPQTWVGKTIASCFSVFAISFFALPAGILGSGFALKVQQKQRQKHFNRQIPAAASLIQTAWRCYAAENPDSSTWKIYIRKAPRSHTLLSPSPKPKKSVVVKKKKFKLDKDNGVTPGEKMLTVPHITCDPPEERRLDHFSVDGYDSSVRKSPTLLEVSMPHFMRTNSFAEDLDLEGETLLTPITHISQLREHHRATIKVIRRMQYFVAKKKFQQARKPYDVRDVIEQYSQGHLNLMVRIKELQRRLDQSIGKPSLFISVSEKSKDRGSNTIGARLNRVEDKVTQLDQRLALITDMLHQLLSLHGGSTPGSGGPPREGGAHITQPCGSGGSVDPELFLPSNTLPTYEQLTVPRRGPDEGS
KCNK9 inh conf – confirmation of human KCNK9 potassium channel inhibitors | inhibition, % at 10 µM | 43% of 4,900 active | HEK293 KCNK9 cells, FluxOR thallium flux fluorescence | shares compounds with KCNK9 inh;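 active means thallium signal inhibited by more than 5 SD of the compound-free buffer control wells, on both duplicate plates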
Kir21 sel – mouse Kir2.1 off-target activity of KCNK9 modulators. Kir2.1 cells, FluxOR thallium flux fluorescence. shares compounds with KCNK9 inh. 4% of 4,900 active. AID 492993. inhibition, % at 10 µM;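 active means thallium signal drop more than 5 SD beyond the mean of the no-compound control wells, seen in both duplicate plates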;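 further: signal is fluorescence rise after thallium addition divided by baseline fluorescence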
HEK293 Tl ctr – second check of KCNK9 modulator effects in non-induced HEK293 cells; FluxOR thallium flux; shares compounds with KCNK9 inh; inhibition, % at 10 µM; 40% of 4,900 active;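 active means thallium signal drop beyond 5 SD of the untreated control mean, on both duplicate plates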
KCNK3 confirm – confirmation of human KCNK3 two-pore domain potassium channel inhibitors. shares compounds with KCNK3 block. CHO-KCNK3 thallium flux, FluxOR fluorescence; 0% buffer, 100% carvedilol maximal block. ratio percent of control, % at 10 µM. 99% of 2,400 active. AID 651638;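 active means ratio percent of control, averaged over triplicates, above buffer control mean plus 5 SD, cut at about 64% in these data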;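 further: ratio is the fluorescence rise from min to max over baseline after thallium stimulus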
KCNK3 uninduced – KCNK3 inhibitor counter-screen hit in non-induced cells; thallium flux ratio (lower = more inhibition) at 10 µM; AID 651747; 40% of 2,400 active; non-induced KCNK3 parental cells, FluxOR thallium flux; active compounds read low; shares compounds with KCNK3 block;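 active means thallium flux ratio, averaged over three wells, more than 5 SD below the buffer control mean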;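 further: host cells are CHO cells without KCNK3 induction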
Large screens that a line does not name were inactive (follow-up assays come after a bar, where shown). Compounds with a hit are over-represented: about 3.7% of the library has one in this group of screens.

CC(OC(=O)C1CCN(c2ccc(C(F)(F)F)cn2)CC1)C(=O)NC1CCCCC1C (stereo unspecified)	none (no result: KCNK9 inh, KCNQ1 inh, hERG rescue, Kir21 inh, KCNQ1 act)
Cc1ccc2c(CN(C)Cc3ccc(OC(F)F)cc3)cc(=O)oc2c1C	KCNK3 block -10, KCNQ1 inh 11 | KCNQ1 block val 128 | CHO KCNQ1 ctr inactive | KCNQ1 ephys val inactive | KCNQ2 spec 101% | KCNQ1 KCNE1 spec 135% | KCNK3 confirm 126 | KCNK3 uninduced 0.15
C=CCSc1nnc(C)c(/C=C/Nc2ccc(Cl)cc2)n1	KCNK9 inh -11, KCNQ1 inh 8 | KCNQ1 block val 73 | CHO KCNQ1 ctr 0.33 | KCNQ2 spec 106% | KCNQ1 KCNE1 spec 98% | KCNK9 inh conf 30% | Kir21 sel inactive | HEK293 Tl ctr 56%
CC(=O)/C=C/c1ccccc1Oc1c(F)c(F)nc(F)c1F	none | KCNK9 inh conf inactive | Kir21 sel inactive | HEK293 Tl ctr inactive
CC(C)N1CCc2c(sc(NC(=O)c3nc4ccccc4s3)c2C(N)=O)C1	none
O=C1NC(=Nc2ccccc2Cl)S/C1=C\c1cc([N+](=O)[O-])ccc1O	KCNK3 block -14, KCNQ1 inh 23 | KCNQ1 block val 197 | CHO KCNQ1 ctr 0.17 | KCNQ2 spec 166% | KCNQ1 KCNE1 spec active | KCNK3 confirm 169 | KCNK3 uninduced 0.033
NC(=O)CN1C(=O)C(=O)N(Cc2cccc(C(F)(F)F)c2)C1=O	none
O=C(Nc1ccncc1)c1ccc(Cl)c(S(=O)(=O)N2CCc3ccccc32)c1	KCNK3 block -10, KCNQ1 inh 10 | KCNQ1 block val 134 | CHO KCNQ1 ctr 0.29 | KCNQ2 spec 94% | KCNQ1 KCNE1 spec 134% | KCNK3 confirm 136 | KCNK3 uninduced 0.16
O=C(NCc1ccco1)c1cccc(Nc2nc3ccc(Br)cc3[nH]2)c1	KCNQ1 inh 8 | KCNQ1 block val 163 | CHO KCNQ1 ctr 0.33 | KCNQ2 spec 128% | KCNQ1 KCNE1 spec active
O=C(OCC1OC(n2cc(Br)c(=O)[nH]c2=O)C(Br)C1O)c1ccccc1 (stereo unspecified)	none
Fc1ccccc1Cc1noc(CN2CCN(C/C=C/c3ccccc3)CC2)n1	none | KCNK9 inh conf inactive | Kir21 sel inactive | HEK293 Tl ctr inactive
CCCn1c(=O)c(C(=O)NCCc2ccc(OC)c(OC)c2)c(O)c2ccccc21	KCNK3 block -11, KCNQ1 inh 9 | KCNQ1 block val 80 | CHO KCNQ1 ctr inactive | KCNQ2 spec 101% | KCNQ1 KCNE1 spec 63% | KCNK3 confirm 107 | KCNK3 uninduced 0.16
CCOc1ccc(N(C)S(=O)(=O)c2cc(-c3cc(C)no3)ccc2CC)cc1	KCNK3 block -13, KCNK9 inh -7.8, KCNQ1 inh 13 | KCNQ1 block val 98 | CHO KCNQ1 ctr 0.36 | KCNQ2 spec 118% | KCNQ1 KCNE1 spec 138% | KCNK3 confirm 123 | KCNK3 uninduced 0.14
COc1cc(S(=O)(=O)n2c(C)nc3ccccc32)ccc1F	none
CCCCc1nc(N2CCN(C(=O)c3ccco3)CC2)c(C#N)c2c1CCCC2	KCNK3 block -9.4, KCNK9 inh -6.8, KCNQ1 inh 9 | KCNQ1 block val 98 | CHO KCNQ1 ctr 0.34 | KCNQ2 spec 108% | KCNQ1 KCNE1 spec 46% | KCNK3 confirm 120 | KCNK3 uninduced inactive
COc1ccc(-c2nn(-c3ccccc3)cc2CNCCN2CCOC2=O)c(F)c1	none
Cc1ccc(Cl)cc1NC(=O)CC(O)(C(F)(F)F)C(F)(F)F	KCNK9 inh -19, KCNQ1 inh 8 | KCNQ1 block val 90 | CHO KCNQ1 ctr inactive | KCNQ2 spec inactive | KCNQ1 KCNE1 spec 83% | KCNK9 inh conf inactive | Kir21 sel 29% | HEK293 Tl ctr 28%
CCOc1ncccc1C(=O)NNC(=O)CSc1ccc(Cl)cc1	none (no result: KCNK9 inh, KCNQ1 inh, hERG rescue, Kir21 inh, KCNQ1 act)
COc1cc(/C=C2\SC(=S)N(NS(=O)(=O)c3ccc(C)cc3)C2=O)cc(OC)c1OC	none | KCNK9 inh conf inactive | Kir21 sel inactive | HEK293 Tl ctr inactive
Cc1ccc2[nH]c(O)c(N=NC(N)=S)c2c1	none
CCOC(=O)c1c(CSC(=N)N)n(C)c2cc(Br)c(OC(C)=O)cc12	KCNK3 block -8.8, KCNQ1 inh 8 | KCNQ1 block val 43 | CHO KCNQ1 ctr inactive | KCNQ2 spec 60% | KCNQ1 KCNE1 spec 78% | KCNK3 confirm 117 | KCNK3 uninduced 0.14
COc1cc(CNCc2ccco2)ccc1OCc1ccccc1	none
CNc1ccccc1C(C)(C)c1cc(-c2cccc(Br)c2)no1	KCNK3 block -11, KCNQ1 inh 6 | KCNQ1 block val 122 | CHO KCNQ1 ctr inactive | KCNQ1 ephys val inactive | KCNQ2 spec 106% | KCNQ1 KCNE1 spec 117% | KCNK3 confirm 121 | KCNK3 uninduced 0.15

Source: PubChem BioAssay
